# Data published in ChEMBL document CHEMBL4400560, “Discovery and optimization of novel piperazines as potent inhibitors of fatty acid synthase (FASN)” (Bioorg Med Chem Lett, 2019).
# Columns and labels:
# [1] = Stability in mouse liver microsomes assessed as compound remaining after 30 mins; type: ADME, Microsome; details: read-out: Stability
# Procedure, shortened: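 Mouse liver microsomes, 30-min incubation. Result expressed as percent of parent remaining.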
# Fatty acid synthase [2] = target: T1, Fatty acid synthase (Homo sapiens, UniProt P49327); test: Inhibition of full length recombinant human FASN using acetyl-CoA/malonyl-CoA as substrate preincubated for 60 mins followed by substrate addition and measured after 90 mins in presence of NADPH
# Procedure, shortened: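 Full-length recombinant human FASN. CoA released is detected as a fluorescent conjugate with the coumarin maleimide CPM. IC50 is the mean of at least two separate runs.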
# PC-3 = test: Antiproliferative activity against human PC3 cells after 96 hrs by MTT assay; type: functional, cell-based; details: PC-3, 96 h
# Procedure, shortened: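 PC3 prostate cancer cells grown in medium with 10% lipid-reduced serum, a condition in which growth depends on de novo lipogenesis, in the presence of inhibitor. Antiproliferative IC50 reported as the mean of at least two separate runs.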
# Fatty acid synthase [3] = target: T1, Fatty acid synthase; test: Inhibition of FASN in human BT474 cells preincubated for 1 hr followed by [14C]-acetate addition and measured after 4 hrs by scintillation counting assay; type: cell-based
# Procedure, shortened: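 BT474 breast cancer cells given 14C-acetate, which cellular FASN incorporates via acetyl-CoA into newly made radiolabeled palmitate. IC50 for blocking this incorporation is the mean of at least two separate runs.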
# [4] = Kinetic solubility of compound at pH 7.4; type: physicochemical; details: buffer, read-out: Kinetic_solubility
# Procedure, shortened: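 Kinetic solubility measured at pH 7.4.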
# [5] = AUC in mouse at mg/kg, po; type: ADME, organism-based; parameters: concentration or dose not given beside the values; details: in vivo
# Procedure, shortened: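 Mouse oral PK study at 5 mg/kg p.o., with plasma exposure taken as AUC0-8h.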
# [6] = Intrinsic clearance in human liver microsomes; type: ADME, Microsome; details: read-out: CLH
# [7] = Intrinsic clearance in mouse liver microsomes; type: ADME, Microsome; details: read-out: CLH
# [8] = Toxicity in mouse assessed as drug tolerability administered as single dose; details: in vivo
# Procedure, shortened: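 Mice received a single oral (PO) dose of 5 mg/kg and were watched for acute toxicity to judge tolerability. Female Balb/c nude mice were used for the fluorobenzoxazole analogues. Tolerability was expressed as whether the single dose was tolerated or as a maximum tolerated dose.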
# [9] = Stability in mouse hepatocytes after 1 hr; type: ADME, cell-based, Hepatocyte; details: read-out: Stability
# [10] = Stability in mouse liver S9 fraction after 1 hr; type: ADME, subcellular; details: read-out: Stability
# T1 sequence (P49327 whole entry): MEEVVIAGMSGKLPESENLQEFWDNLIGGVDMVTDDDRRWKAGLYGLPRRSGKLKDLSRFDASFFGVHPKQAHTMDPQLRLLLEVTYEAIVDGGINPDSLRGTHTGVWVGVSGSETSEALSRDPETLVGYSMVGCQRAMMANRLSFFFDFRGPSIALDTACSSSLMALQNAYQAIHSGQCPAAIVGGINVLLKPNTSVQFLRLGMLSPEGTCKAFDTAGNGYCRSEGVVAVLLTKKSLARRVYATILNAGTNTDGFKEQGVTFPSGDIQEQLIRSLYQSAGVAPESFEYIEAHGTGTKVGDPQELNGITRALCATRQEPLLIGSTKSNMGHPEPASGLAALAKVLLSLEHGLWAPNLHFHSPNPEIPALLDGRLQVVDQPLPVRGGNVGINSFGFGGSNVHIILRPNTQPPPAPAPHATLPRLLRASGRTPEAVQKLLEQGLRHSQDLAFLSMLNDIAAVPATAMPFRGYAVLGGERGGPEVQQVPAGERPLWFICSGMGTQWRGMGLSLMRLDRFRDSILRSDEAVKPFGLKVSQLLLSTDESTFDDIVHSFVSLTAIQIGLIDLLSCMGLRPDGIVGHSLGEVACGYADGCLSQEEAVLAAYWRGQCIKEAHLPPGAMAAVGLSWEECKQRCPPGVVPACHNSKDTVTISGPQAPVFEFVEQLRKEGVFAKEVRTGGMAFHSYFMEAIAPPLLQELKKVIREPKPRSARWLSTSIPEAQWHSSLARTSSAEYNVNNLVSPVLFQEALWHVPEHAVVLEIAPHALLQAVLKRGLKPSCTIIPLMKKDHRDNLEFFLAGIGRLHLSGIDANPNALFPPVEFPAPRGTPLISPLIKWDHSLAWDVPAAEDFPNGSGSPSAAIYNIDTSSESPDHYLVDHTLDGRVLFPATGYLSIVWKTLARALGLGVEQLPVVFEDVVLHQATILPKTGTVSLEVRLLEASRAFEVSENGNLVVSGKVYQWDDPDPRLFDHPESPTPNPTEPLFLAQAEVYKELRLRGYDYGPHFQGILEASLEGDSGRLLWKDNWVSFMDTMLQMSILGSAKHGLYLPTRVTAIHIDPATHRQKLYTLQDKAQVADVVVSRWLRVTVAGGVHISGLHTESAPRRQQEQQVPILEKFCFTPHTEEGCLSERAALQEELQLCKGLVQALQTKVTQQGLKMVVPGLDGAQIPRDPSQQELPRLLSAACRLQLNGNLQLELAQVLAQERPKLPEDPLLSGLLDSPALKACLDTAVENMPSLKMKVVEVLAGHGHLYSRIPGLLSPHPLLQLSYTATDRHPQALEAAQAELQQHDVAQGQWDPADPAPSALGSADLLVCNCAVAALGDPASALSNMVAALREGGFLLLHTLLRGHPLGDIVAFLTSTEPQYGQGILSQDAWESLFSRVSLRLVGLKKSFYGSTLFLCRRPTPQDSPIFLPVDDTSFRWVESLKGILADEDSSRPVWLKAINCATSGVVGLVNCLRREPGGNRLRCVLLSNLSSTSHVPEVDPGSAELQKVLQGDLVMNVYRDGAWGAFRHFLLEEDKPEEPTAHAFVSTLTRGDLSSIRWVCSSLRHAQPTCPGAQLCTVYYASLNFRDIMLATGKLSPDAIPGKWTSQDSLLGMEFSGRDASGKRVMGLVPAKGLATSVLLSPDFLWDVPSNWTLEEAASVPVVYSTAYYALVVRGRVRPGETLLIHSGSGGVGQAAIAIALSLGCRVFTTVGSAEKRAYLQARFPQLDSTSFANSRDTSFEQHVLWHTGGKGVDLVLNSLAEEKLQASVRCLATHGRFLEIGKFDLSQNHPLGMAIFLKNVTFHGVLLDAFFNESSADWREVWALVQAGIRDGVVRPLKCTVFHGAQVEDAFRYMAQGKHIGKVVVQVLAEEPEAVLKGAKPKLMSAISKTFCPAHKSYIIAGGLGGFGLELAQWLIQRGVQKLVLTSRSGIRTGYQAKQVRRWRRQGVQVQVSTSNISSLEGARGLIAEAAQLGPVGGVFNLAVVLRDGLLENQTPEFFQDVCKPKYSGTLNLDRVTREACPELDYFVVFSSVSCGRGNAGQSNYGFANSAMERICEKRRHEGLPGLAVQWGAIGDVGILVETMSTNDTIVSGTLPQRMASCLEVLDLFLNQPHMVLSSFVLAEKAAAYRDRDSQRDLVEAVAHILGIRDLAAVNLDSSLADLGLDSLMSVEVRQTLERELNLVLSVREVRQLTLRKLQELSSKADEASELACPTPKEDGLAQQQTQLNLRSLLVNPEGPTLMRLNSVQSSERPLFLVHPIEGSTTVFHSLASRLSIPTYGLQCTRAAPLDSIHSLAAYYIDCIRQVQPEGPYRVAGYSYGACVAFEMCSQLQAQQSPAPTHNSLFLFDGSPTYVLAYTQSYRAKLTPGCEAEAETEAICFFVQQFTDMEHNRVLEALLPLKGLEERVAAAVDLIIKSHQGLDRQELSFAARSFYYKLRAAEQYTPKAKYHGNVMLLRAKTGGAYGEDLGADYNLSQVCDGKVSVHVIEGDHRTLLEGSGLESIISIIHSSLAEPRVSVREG
SMILES,remaining at 0.5 h [1] [%],IC50 (Fatty acid synthase [2]) [nM],IC50 (PC-3) [nM],IC50 (Fatty acid synthase [3]) [nM],solubility kinetic [4] [µM],AUC [5] [µM·h],microsomal CLint [6] [µL/min/mg],microsomal CLint [7] [µL/min/mg],MTD [8] [mg/kg],remaining at 1 h [9] [%],remaining at 1 h [10] [%]
O=C(c1ccc(-c2ccc3[nH]ccc3c2)cc1)N1CCN(C(=O)C2(O)CC2)CC1,55,16,4,18,60,–,–,–,–,–,–
O=C(c1ccc(-c2nc3ccc(Cl)cc3o2)cc1)N1CCN(C(=O)C2(O)CC2)CC1,92,97,29,104,7,–,–,–,–,–,–
O=C(c1ccc(-c2ccc3scnc3c2)cc1)N1CCN(C(=O)C2(O)CC2)CC1,88,32,17,11,95,–,–,–,–,–,–
CC(C)(O)C(=O)N1CCN(C(=O)c2ccc(-c3ccccc3)cc2)CC1,99,35000,–,–,–,–,–,–,–,–,–
O=C(c1ccc(-c2cc(Cl)ccc2F)cc1)N1CCN(C(=O)C2(O)CC2)CC1,66,110,138,158,43,–,–,–,–,–,–
O=C(c1ccc(-c2ccccc2)cc1)N1CCN(C(=O)[C@H]2CCCO2)CC1,100,1100,–,–,–,–,–,–,–,–,–
O=C(c1ccc(-c2ccc3ccccc3n2)cc1)N1CCN(C(=O)C2(O)CC2)CC1,79,32,2,101,71,–,–,–,–,–,–
Cn1ccc2cc(-c3ccc(C(=O)N4CCN(C(=O)C5(O)CC5)CC4)cc3)ccc21,81,12,–,19,3,–,–,–,–,–,–
O=C(c1ccc(-c2nc3ccccc3o2)cc1)N1CCN(C(=O)C2(O)CC2)CC1,109,54,15,101,83,28.7,7,7,< 5,–,–
O=C(c1ccc(-c2ccccc2)cc1)N1CCN(C(=O)C2(O)CCC2)CC1,85,1800,–,–,–,–,–,–,–,–,–
O=C(c1ccc(-c2cnc3cccnc3c2)cc1)N1CCN(C(=O)C2(O)CC2)CC1,89,> 5000,–,> 125000,95,–,–,–,–,–,–
O=C(c1ccc(-c2ccc3cnccc3c2)cc1)N1CCN(C(=O)C2(O)CC2)CC1,45,13,13,11,77,0.1,–,–,–,1,0
O=C(c1ccc(-c2ccccc2)cc1)N1CCN(C(=O)[C@@H]2CCCO2)CC1,65,≥ 50000,–,–,–,–,–,–,–,–,–
O=C(c1ccc(-c2nc3cc(Cl)ccc3o2)cc1)N1CCN(C(=O)C2(O)CC2)CC1,85,69,49,136,6,–,–,–,–,–,–
